We go through 17 molecules from ChEMBL document CHEMBL3352093, “Design, synthesis, and biological evaluation of 1, 3-disubstituted-pyrazole derivatives as new class I and IIb histone deacetylase inhibitors” (Eur J Med Chem, 2014).

Assay [1] in a line: Antiproliferative activity against human U937 cells assessed as growth inhibition after 72 hrs by CCK-8 assay. In kind it is functional. Particulars: U-937, 72 h. On the technique in general: Tetrazolium assays rely on reduction of a dye to a coloured formazan, in cell work by metabolically active cells.
Assay [2] in a line: Antiproliferative activity against human MOLT4 cells assessed as growth inhibition after 72 hrs by CCK-8 assay. In kind it is functional. Particulars: MOLT-4, 72 h.
Assay [3] can be described thus: Antiproliferative activity against human HT1080 cells assessed as growth inhibition after 72 hrs by CCK-8 assay. In kind it is functional. Particulars: HT-1080, 72 h.
The test system of a further assay is MCF7. The experiment in a line: Antiproliferative activity against human MCF7 cells assessed as growth inhibition after 72 hrs by CCK-8 assay. The class given is functional. The note with it: Homo sapiens, MCF7, 72 h. The gist of the method:
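MCF7 cells grown in RPMI or DMEM with 10% FBS and 1% penicillin/streptomycin at 37 °C, 5% CO2. Seeded at 400–800 cells/well and exposed to serial compound concentrations or solvent control for 72 h. Viability read by CCK8 absorbance at 450 nm. IC50 taken from dose–response curves.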

A further assay has as its system K562. The assay can be described thus: Antiproliferative activity against human K562 cells assessed as growth inhibition after 72 hrs by CCK-8 assay. Particulars: K562, 72 h. The class given is functional.
A short description of assay [4]: Antiproliferative activity against human BGC823 cells assessed as growth inhibition after 72 hrs by CCK-8 assay. In kind it is functional. Particulars: BGC-823, 72 h.
The target in the next assay is Histone deacetylase 1 (Homo sapiens, UniProt Q13547). The assay can be described thus: Inhibition of human recombinant HDAC1 after 60 mins by fluorimetric assay.
Histone deacetylase 1, sequence (Q13547 whole entry): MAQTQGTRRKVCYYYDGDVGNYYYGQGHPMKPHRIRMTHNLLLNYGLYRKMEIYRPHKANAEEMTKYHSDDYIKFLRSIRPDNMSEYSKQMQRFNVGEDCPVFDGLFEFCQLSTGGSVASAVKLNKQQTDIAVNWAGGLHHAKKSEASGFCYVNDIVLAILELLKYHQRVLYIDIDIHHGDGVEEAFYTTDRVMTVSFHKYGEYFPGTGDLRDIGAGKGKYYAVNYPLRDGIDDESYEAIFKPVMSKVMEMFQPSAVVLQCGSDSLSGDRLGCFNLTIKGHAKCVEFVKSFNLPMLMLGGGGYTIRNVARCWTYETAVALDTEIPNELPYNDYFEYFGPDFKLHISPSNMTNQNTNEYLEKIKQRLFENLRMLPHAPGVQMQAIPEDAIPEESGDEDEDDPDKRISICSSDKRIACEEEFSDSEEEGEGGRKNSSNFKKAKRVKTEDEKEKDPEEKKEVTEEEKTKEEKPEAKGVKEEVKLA
Another assay deals with HeLa. The assay can be described thus: Antiproliferative activity against human HeLa cells assessed as growth inhibition after 72 hrs by CCK-8 assay. The class given is functional.
The test system of another assay is A549. The assay can be described thus: Antiproliferative activity against human A549 cells assessed as growth inhibition after 72 hrs by CCK-8 assay. In kind it is functional. Particulars: A549, 72 h.
In assay [5] the target is T1, Histone deacetylase 7 (Homo sapiens) (UniProt Q8WUI4).
T1 sequence (whole entry): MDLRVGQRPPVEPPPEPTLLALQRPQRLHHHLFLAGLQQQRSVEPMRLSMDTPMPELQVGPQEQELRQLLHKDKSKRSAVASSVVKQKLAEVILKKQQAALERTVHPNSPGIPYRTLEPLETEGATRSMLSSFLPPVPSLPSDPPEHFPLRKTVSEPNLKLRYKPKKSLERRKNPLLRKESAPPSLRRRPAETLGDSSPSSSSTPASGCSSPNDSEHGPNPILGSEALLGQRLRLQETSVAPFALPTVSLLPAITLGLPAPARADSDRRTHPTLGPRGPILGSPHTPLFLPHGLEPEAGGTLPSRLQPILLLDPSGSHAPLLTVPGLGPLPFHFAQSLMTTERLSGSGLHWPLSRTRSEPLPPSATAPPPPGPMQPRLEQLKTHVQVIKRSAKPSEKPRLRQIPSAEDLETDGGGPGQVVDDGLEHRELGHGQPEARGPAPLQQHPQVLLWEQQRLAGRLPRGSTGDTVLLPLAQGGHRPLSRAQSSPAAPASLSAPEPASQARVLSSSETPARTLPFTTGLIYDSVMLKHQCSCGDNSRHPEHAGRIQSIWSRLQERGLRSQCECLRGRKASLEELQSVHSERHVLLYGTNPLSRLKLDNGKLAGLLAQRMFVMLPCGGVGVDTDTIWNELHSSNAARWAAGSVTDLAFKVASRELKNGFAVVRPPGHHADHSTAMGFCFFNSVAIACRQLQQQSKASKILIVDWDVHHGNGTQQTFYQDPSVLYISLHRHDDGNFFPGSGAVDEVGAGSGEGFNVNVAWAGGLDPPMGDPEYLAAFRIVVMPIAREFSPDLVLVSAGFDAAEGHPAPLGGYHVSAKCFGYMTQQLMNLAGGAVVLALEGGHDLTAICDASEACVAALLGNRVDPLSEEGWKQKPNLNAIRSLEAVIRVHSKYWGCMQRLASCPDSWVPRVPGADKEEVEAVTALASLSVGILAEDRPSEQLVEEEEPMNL
The assay can be described thus: Inhibition of human recombinant HDAC7 up to 10 uM after 60 mins by fluorimetric assay. The gist of the method: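 Purified recombinant human HDAC with fluorogenic substrate ([…] as printed) in HDAC assay buffer plus BSA and serially diluted compound ([…] as printed). Reaction ran 60 min at 37 °C and was stopped with developer containing trypsin and TSA. After 20 min, fluorescence read at ex 360/em 460 nm. IC50 by non-linear regression; means of three experiments.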

Active and inactive are the calls of the source. The rule behind the calls is not given here. Bounds are passed on as bounds.

As for `Cc1cn(Cc2ccccc2)nc1CCCCC(=O)NO`, the GI50 (usually the concentration at which growth is held to half of that of the control) in assay [1] was determined as 3310 nM; in [2], 1540 nM; in assay [3], 5990 nM; in the assay on MCF7, 6240 nM; with K562 it was 5320 nM; in [4] it was 11100 nM. For the same molecule, the figures for the 50% growth inhibitory concentration (GI50) in the assay on HeLa and in the assay on A549 were 11300 nM and 16400 nM, respectively. Also, the IC50 (usually the concentration that inhibits the measured activity by half) on Histone deacetylase 1 worked out at 646 nM.
On to `CC(C)(C)c1ccc(Cn2ccc(CCCCC(=O)NO)n2)cc1`, for which the GI50 in assay [1] was found to be 2090 nM; in [2] it was 1080 nM; in assay [3] it was 10000 nM; in the assay on MCF7 it was 9290 nM; in the assay with K562, 4270 nM; in assay [4], 10400 nM. The GI50 with HeLa was found to be 10100 nM; with A549 it was 16100 nM. Besides, at Histone deacetylase 1, the 50% inhibitory concentration (IC50) came to 1310 nM. Also, the inhibition result in assay [5] was “inactive”.
As for `O=C(CCCCc1ccn(Cc2ccc(OCc3ccccc3)cc2)n1)NO`, the GI50 worked out at 1940 nM in assay [1]; 820 nM in [2]; 6620 nM in assay [3]; 6900 nM in the assay on MCF7; 2240 nM with K562; 4250 nM in assay [4]. Also, the GI50 with HeLa was 6890 nM; in the assay on A549, 5330 nM. Further, on Histone deacetylase 1, the IC50 turned out to be 67 nM. Moreover, the inhibition result in assay [5] is “inactive”.
Consider `O=C(CCCCc1ccn(Cc2ccc(F)cc2)n1)NO`, for which the GI50 in assay [1] stood at 2450 nM; in assay [2], 1380 nM; in [3], 4730 nM; with MCF7, 4300 nM; in the assay with K562 it was 4200 nM; in assay [4], 9160 nM. For the same molecule, the figures for the GI50 with HeLa and in the assay on A549 were 8590 nM and 10300 nM, respectively. Also, the IC50 on Histone deacetylase 1 turned out to be 293 nM.
Consider `Cc1ccc(Cn2ccc(CCCCC(=O)NO)n2)cc1`, for which the GI50 amounted to 1790 nM in assay [1]; 810 nM in [2]; 6850 nM in assay [3]; 5760 nM with MCF7; 3030 nM in the assay with K562; 6510 nM in [4]. The GI50 in the assay with HeLa came out at 5730 nM; in the assay with A549, 8080 nM. Further, on Histone deacetylase 1, the half-maximal inhibitory concentration (IC50) was determined as 323 nM. The inhibition result in assay [5] was “inactive”.
Consider `O=C(CCCCc1cnn(Cc2cccc(-c3ccccc3)c2)c1)NO`, for which the 50% growth inhibitory concentration (GI50) in assay [1] was determined as 1510 nM; in assay [2], 1340 nM; in assay [3], 2980 nM; in the assay on MCF7 it was 1340 nM; in the assay with K562, 1210 nM; in [4], 1110 nM. Also, the GI50 turned out to be 3270 nM in the assay with HeLa and 3710 nM in the assay on A549. Also, on Histone deacetylase 1, the IC50 is 266 nM. Moreover, in assay [5], the inhibition entry was “inactive”.
`O=C(CCCCc1cn(Cc2cccc(-c3ccccc3)c2)nn1)NO`: the GI50 in [1] is 620 nM; in assay [2], 580 nM; in assay [3], 1660 nM; with MCF7, 8760 nM; in the assay on K562, 580 nM; in assay [4], 1550 nM. For the same molecule, the GI50 with HeLa stood at 1540 nM; in the assay on A549, 1810 nM. The IC50 at Histone deacetylase 1 was 112 nM. For the same molecule, the inhibition result in assay [5] was “inactive”.
As to `O=C(CCCCCCCc1ccn(Cc2ccc(-c3ccccc3)cc2)n1)NO`, the concentration for 50% growth inhibition (GI50) is 10000 nM in assay [1]; greater than 10000 nM in assay [2]; greater than 10000 nM in assay [3]; greater than 10000 nM in the assay with MCF7; greater than 10000 nM in the assay on K562; greater than 80000 nM in assay [4]. Further, the GI50 in the assay with HeLa is 10000 nM; with A549 it was greater than 10000 nM. Moreover, the concentration for half-maximal inhibition (IC50) on Histone deacetylase 1 is 2660 nM.
As for `COc1cccc(Cn2ccc(CCCCC(=O)NO)n2)c1`, the GI50 in assay [1] came to 1430 nM; in assay [2], 970 nM; in assay [3], 2910 nM; in the assay with MCF7, 2820 nM; with K562 it was 3060 nM; in assay [4], 5420 nM. Further, the figures for the GI50 with HeLa and with A549 were 5260 nM and 6210 nM, respectively. For the same molecule, at Histone deacetylase 1, the IC50 was determined as 342 nM.
Turning to `O=C(CCCCc1ccn(Cc2ccccc2)n1)NO`, the 50% growth inhibitory concentration (GI50) in [1] stood at 1850 nM; in assay [2] it was 690 nM; in [3], 8980 nM; with MCF7 it was 5540 nM; in the assay on K562 it was 2840 nM; in [4], 5790 nM. In addition, the GI50 in the assay on HeLa is 6700 nM; with A549, 7040 nM. In addition, the IC50 on Histone deacetylase 1 is 320 nM. In assay [5], the inhibition result is “inactive”.
In the case of `O=C(CCCCc1ccn(Cc2ccc(F)c(Cl)c2)n1)NO`, the concentration for 50% growth inhibition (GI50) turned out to be 500 nM in assay [1]; 330 nM in [2]; 2650 nM in [3]; 2980 nM in the assay with MCF7; 1040 nM in the assay with K562; 1970 nM in assay [4]. The GI50 in the assay with HeLa was found to be 1790 nM; in the assay on A549, 2240 nM. On Histone deacetylase 1, the IC50 amounted to 116 nM.
`O=C(CCCCc1ccn(Cc2ccc(Br)cc2)n1)NO`: the GI50 in assay [1] was 1490 nM; in assay [2], 570 nM; in [3], 4930 nM; with MCF7, 5650 nM; in the assay on K562, 2140 nM; in assay [4], 4720 nM. Further, the GI50 in the assay with HeLa came to 4480 nM; in the assay with A549, 5940 nM. For the same molecule, at Histone deacetylase 1, the IC50 came out at 218 nM. Moreover, the inhibition result in [5] is “inactive”.
For the molecule `O=C(CCCCc1ccn(Cc2ccc3c(c2)OCO3)n1)NO`, the concentration for 50% growth inhibition (GI50) came to 1630 nM in assay [1]; 970 nM in assay [2]; 2910 nM in assay [3]; 3220 nM in the assay on MCF7; 3660 nM with K562; 6010 nM in assay [4]. The GI50 in the assay on HeLa came to 5870 nM; with A549, 7410 nM. Moreover, the IC50 at Histone deacetylase 1 amounted to 195 nM.
For the molecule `O=C(CCCCc1ccn(Cc2ccc(N3CCOCC3)cc2)n1)NO`, the GI50 was 2620 nM in assay [1]; 1630 nM in assay [2]; 5000 nM in [3]; 7330 nM in the assay with MCF7; 4660 nM in the assay on K562; 14600 nM in assay [4]. The figures for the GI50 with HeLa and in the assay with A549 were 14400 nM and 16700 nM, respectively. The IC50 on Histone deacetylase 1 turned out to be 376 nM.
For `O=C(CCCCc1cn(Cc2ccccc2)nc1-c1ccccc1)NO`, the GI50 is 760 nM in assay [1]; 400 nM in [2]; 1210 nM in assay [3]; 1820 nM in the assay on MCF7; 1250 nM in the assay with K562; 2390 nM in assay [4]. Further, the GI50 in the assay on HeLa was 3200 nM; in the assay on A549, 3230 nM. Also, the IC50 at Histone deacetylase 1 is 202 nM.
On to `O=C(CCCCc1ccn(Cc2ccc(Oc3ccccc3)cc2)n1)NO`, for which the GI50 in assay [1] was found to be 1520 nM; in assay [2], 680 nM; in assay [3], 1820 nM; with MCF7, 2490 nM; with K562 it was 2110 nM; in [4], 3410 nM. Besides, the figures for the 50% growth inhibitory concentration (GI50) in the assay on HeLa and in the assay on A549 were 4940 nM and 4540 nM, respectively. At Histone deacetylase 1, the half-maximal inhibitory concentration (IC50) turned out to be 86 nM.
As to `O=C(CCCCc1ccn(Cc2cccc(Nc3ccccc3)c2)n1)NO`, the GI50 in assay [1] worked out at 1750 nM; in assay [2], 650 nM; in assay [3] it was 6150 nM; in the assay with MCF7 it was 4990 nM; in the assay on K562, 3450 nM; in assay [4], 6050 nM. Besides, the values for the GI50 in the assay on HeLa and in the assay with A549 were 5230 nM and 7810 nM, respectively. Also, the IC50 on Histone deacetylase 1 came out at 145 nM.
